Data as given in ChEMBL document CHEMBL1137984, “Structure-activity relationship of heterobase-modified 2'-C-methyl ribonucleosides as inhibitors of hepatitis C virus RNA replication” (J Med Chem, 2004).

System: not listed separately
Experiment: Tmax value in rats
Assay type: ADME
Conditions: rat, in vivo
Outline: (§1)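 Male CRL rats; single intravenous dose of 1.0 mg/kg (N = 2) and oral dose at […] (N = 3). Plasma sampled and analysed by a method described earlier; clearance, half-life, Cmax, Tmax and %F derived from plasma levels.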
`C[C@@]1(O)[C@H](O)[C@@H](CO)O[C@H]1n1cc(F)c2c(N)ncnc21` showed a Tmax of 30 min.

System: not listed separately
Experiment: Clearance in rats when administered at a dose of 1 mg/kg i.v. and […] p.o.
Assay type: ADME, organism-based
Set-up: dose 1 mg/kg
Conditions: rat, in vivo, iv
Outline: as §1
In the case of `C[C@@]1(O)[C@H](O)[C@@H](CO)O[C@H]1n1cnc2c(N)ncnc21`, the Clearance is reported as over 200 mL/min/kg. `C[C@@]1(O)[C@H](O)[C@@H](CO)O[C@H]1n1cc(F)c2c(N)ncnc21` gave a Clearance of 44 mL/min/kg.

System: not listed separately
Experiment: Cmax value in rats
Assay type: ADME, organism-based
Conditions: rat, in vivo
Outline: as §1
`C[C@@]1(O)[C@H](O)[C@@H](CO)O[C@H]1n1cc(F)c2c(N)ncnc21` showed a Cmax of 600 nM.

System: not listed separately
Experiment: Oral bioavailability in rat
Assay type: ADME, organism-based
Conditions: in vivo
Outline: as §1
Compound `C[C@@]1(O)[C@H](O)[C@@H](CO)O[C@H]1n1cnc2c(=O)[nH]c(N)nc21` [2'-B-METHYL-GUANOSINE] has a bioavailability of 85%. `C[C@@]1(O)[C@H](O)[C@@H](CO)O[C@H]1n1cnc2c(N)ncnc21` gave a bioavailability of 0%. `C[C@@]1(O)[C@H](O)[C@@H](CO)O[C@H]1n1cc(F)c2c(N)ncnc21` gave a bioavailability of 51%.

System: Hepatitis C virus
Experiment: Compound was tested for the inhibition of HCV NS5B-mediated RNA synthesis
Assay type: functional, Hepacivirus hominis
Conditions: not given
Outline: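 Enzymatic activity of HCV NS5B Δ21 measured with nucleoside 5'-triphosphates as inhibitors, by an earlier protocol. Triphosphates purified by anion exchange, desalted by RP-HPLC, >90% pure, identity confirmed by MS. IC50 averaged over at least three separate determinations.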
For `C[C@@]1(O)[C@H](O)[C@@H](CO)O[C@H]1n1cnc2c(=O)[nH]c(N)nc21` [2'-B-METHYL-GUANOSINE], the IC50 was 0.13 µM. Work on `C[C@@]1(O)[C@H](O)[C@@H](CO)O[C@H]1n1cnc2c(N)ncnc21` yielded an IC50 of 1.9 µM.

System: Nucleic Acid
Experiment: Inhibition of HCV RNA replication in a subgenomic bicistronic replicon assay in HB-1 cells
Assay type: functional, cell-based, Hepacivirus hominis
Conditions: Hepatitis C virus, HB1
Outline: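 Subgenomic bicistronic HCV replicon in HB-1 cells; viral RNA quantified by in situ RNase protection assay after 24 h of nucleoside treatment. EC50 averaged over at least two independent potency determinations. Nucleosides purified by preparative RP-HPLC, purity generally >98%.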
For `C[C@]1(O)C(n2cc(C(N)=O)c3c(N)ncnc32)O[C@H](CO)[C@H]1O` (stereo partly drawn), the EC50 was 0.08 µM. With `C[C@@]1(O)[C@H](O)[C@@H](CO)O[C@H]1n1cc(Cl)c2c(O)nc(N)nc21` the EC50 was over 100 µM. `C[C@@]1(O)[C@H](O)[C@@H](CO)O[C@H]1n1ncc2c(N)ncnc21` gave an EC50 of over 100 µM. `C[C@@]1(O)[C@H](O)[C@@H](CO)O[C@H]1n1ccc2c(O)nc(N)nc21` showed an EC50 of over 100 µM. For `C[C@@]1(O)[C@H](O)[C@@H](CO)O[C@H]1n1cc(Cl)c2c(N)ncnc21`, the EC50 was 0.13 µM. `C[C@@]1(O)[C@H](O)[C@@H](CO)O[C@H]1n1ccc2c(N)nccc21` showed an EC50 of over 100 µM. For `Cc1cn([C@@H]2O[C@H](CO)[C@@H](O)[C@@]2(C)O)c2ncnc(N)c12`, the EC50 was 34 µM. In the case of `C[C@@]1(O)[C@H](O)[C@@H](CO)O[C@H]1n1cc(C(=O)O)c2c(N)ncnc21`, the EC50 is reported as 70 µM. `C[C@@]1(O)[C@H](O)[C@@H](CO)O[C@H]1n1cnc2c(=O)[nH]c(N)nc21` [2'-B-METHYL-GUANOSINE] showed an EC50 of 3.5 µM. For `C[C@@]1(O)[C@H](O)[C@@H](CO)O[C@H]1n1ccc2c(N)nc(F)nc21`, the EC50 was 100 µM. In the case of `C[C@]1(O)C(n2cc(C#N)c3c(N)ncnc32)O[C@H](CO)[C@H]1O` (stereo partly drawn), the EC50 is reported as 3.1 µM. In the case of `C[C@@]1(O)[C@H](O)[C@@H](CO)O[C@H]1n1ccc2c(N)nc(N)nc21`, the EC50 is reported as 100 µM. Work on `C[C@@]1(O)[C@H](O)[C@@H](CO)O[C@H]1n1cnc2c(N)ncnc21` yielded an EC50 of 0.26 µM. Work on `C[C@@]1(O)[C@H](O)[C@@H](CO)O[C@H]1n1ccc2c(N)ncnc21` [BETA-2'-C-METHYL-7-DEAZA-ADENOSINE] yielded an EC50 of 0.25 µM. In the case of `C[C@@]1(O)[C@H](O)[C@@H](CO)O[C@H]1n1cc(F)c2c(N)ncnc21`, the EC50 is reported as 0.07 µM. `C[C@@]1(O)[C@H](O)[C@@H](CO)O[C@H]1n1cc(Br)c2c(N)ncnc21` gave an EC50 of 0.24 µM.

System: not listed separately
Experiment: Cytotoxicity against HB-1 cells in an MTS-based assay
Assay type: functional
Conditions: HB1
`C[C@]1(O)C(n2cc(C(N)=O)c3c(N)ncnc32)O[C@H](CO)[C@H]1O` (stereo partly drawn) showed a CC50 of about 33 µM. Compound `C[C@@]1(O)[C@H](O)[C@@H](CO)O[C@H]1n1cc(Cl)c2c(O)nc(N)nc21` has a CC50 of over 100 µM. Work on `C[C@@]1(O)[C@H](O)[C@@H](CO)O[C@H]1n1ncc2c(N)ncnc21` yielded a CC50 of over 100 µM. With `C[C@@]1(O)[C@H](O)[C@@H](CO)O[C@H]1n1ccc2c(O)nc(N)nc21` the CC50 was over 100 µM. Work on `C[C@@]1(O)[C@H](O)[C@@H](CO)O[C@H]1n1cc(Cl)c2c(N)ncnc21` yielded a CC50 of about 50 µM. `C[C@@]1(O)[C@H](O)[C@@H](CO)O[C@H]1n1ccc2c(N)nccc21` gave a CC50 of over 100 µM. In the case of `Cc1cn([C@@H]2O[C@H](CO)[C@@H](O)[C@@]2(C)O)c2ncnc(N)c12`, the CC50 is reported as over 100 µM. With `C[C@@]1(O)[C@H](O)[C@@H](CO)O[C@H]1n1cc(C(=O)O)c2c(N)ncnc21` the CC50 was over 100 µM. In the case of `C[C@@]1(O)[C@H](O)[C@@H](CO)O[C@H]1n1cnc2c(=O)[nH]c(N)nc21` [2'-B-METHYL-GUANOSINE], the CC50 is reported as over 100 µM. `C[C@@]1(O)[C@H](O)[C@@H](CO)O[C@H]1n1ccc2c(N)nc(F)nc21` showed a CC50 of over 100 µM. For `C[C@]1(O)C(n2cc(C#N)c3c(N)ncnc32)O[C@H](CO)[C@H]1O` (stereo partly drawn), the CC50 was about 50 µM. With `C[C@@]1(O)[C@H](O)[C@@H](CO)O[C@H]1n1ccc2c(N)nc(N)nc21` the CC50 was over 100 µM. `C[C@@]1(O)[C@H](O)[C@@H](CO)O[C@H]1n1cnc2c(N)ncnc21` gave a CC50 of over 100 µM. Compound `C[C@@]1(O)[C@H](O)[C@@H](CO)O[C@H]1n1ccc2c(N)ncnc21` [BETA-2'-C-METHYL-7-DEAZA-ADENOSINE] has a CC50 of over 100 µM. In the case of `C[C@@]1(O)[C@H](O)[C@@H](CO)O[C@H]1n1cc(F)c2c(N)ncnc21`, the CC50 is reported as over 100 µM. Compound `C[C@@]1(O)[C@H](O)[C@@H](CO)O[C@H]1n1cc(Br)c2c(N)ncnc21` has a CC50 of 40 µM.

System: not listed separately
Experiment: Half-life in rats
Assay type: ADME
Conditions: rat, in vivo
Outline: as §1
`C[C@@]1(O)[C@H](O)[C@@H](CO)O[C@H]1n1cnc2c(N)ncnc21` gave a half-life of 18 min. In the case of `C[C@@]1(O)[C@H](O)[C@@H](CO)O[C@H]1n1cc(F)c2c(N)ncnc21`, the half-life is reported as 306 min.
